Results reported in ChEMBL document CHEMBL4390654, “Microwave-assisted solid-phase synthesis of antisense acpP peptide nucleic acid-peptide conjugates active against colistin- and tigecycline-resistant E. coli and K. pneumoniae” (Eur J Med Chem, 2019).

Key:
Escherichia coli [1] = assay: Antibacterial activity against Escherichia coli ATCC 25922 assessed as reduction in microbial growth incubated for 20 hrs; type: functional; settings: ATCC 25922, 20 h
In short: (§1)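 Broth microdilution MIC (modified Hancock protocol) in non-binding polystyrene plates. Inoculum ~2 × 10^5 CFU/mL in Mueller-Hinton broth with Mg²⁺ and Ca²⁺ at 4 mg/L each. Compounds dissolved in water, diluted in 0.01% acetic acid/0.2% BSA (final), added as 10× stocks. Covered plates incubated 20 h at 35 °C (± 2 °C) with 220 rpm circular shaking before MIC read.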

Escherichia coli [2] = assay: Antibacterial activity against Escherichia coli lacking a functional SbmA assessed as reduction in microbial growth incubated for 20 hrs
In short: (§2)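 Broth microdilution MIC after a modified Hancock protocol for cationic peptides, in non-binding polystyrene plates. Inoculum ~2 × 10^5 CFU/mL in Mueller-Hinton broth with Mg²⁺ and Ca²⁺ at 4 mg/L each. Compounds dissolved in water, diluted in 0.01% acetic acid, 0.2% BSA (final), added as 10× aliquots. Covered plates incubated 20 h at 35 °C (± 2 °C) with shaking at 220 rpm. MIC read as lowest inhibiting concentration.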

Klebsiella pneumoniae [3] = assay: Antibacterial activity against Klebsiella pneumoniae ATCC 13883 assessed as reduction in microbial growth incubated for 20 hrs; type: functional; settings: ATCC 13883, 20 h; in short: as §2
Pseudomonas aeruginosa = assay: Antibacterial activity against Pseudomonas aeruginosa PAO1 assessed as reduction in microbial growth incubated for 20 hrs; type: functional; settings: PAO1, 20 h; in short: as §2
Acinetobacter baumannii = assay: Antibacterial activity against Acinetobacter baumannii ATCC 19606 assessed as reduction in microbial growth incubated for 20 hrs; type: functional; settings: ATCC 19606 = CIP 70.34 = JCM 6841, 20 h; in short: as §2
Staphylococcus aureus = assay: Antibacterial activity against Staphylococcus aureus ATCC 29213 assessed as reduction in microbial growth incubated for 20 hrs; type: functional; settings: ATCC 29213, 20 h; in short: as §2
Escherichia coli [4] = assay: Antibacterial activity against multi-drug resistant Escherichia coli NMI 3548/14 assessed as reduction in microbial growth incubated for 20 hrs; type: functional; settings: NMI 3548/14, 20 h; in short: as §1
Escherichia coli [5] = assay: Antibacterial activity against multi-drug resistant Escherichia coli NMI 3898/15 assessed as reduction in microbial growth incubated for 20 hrs; type: functional; settings: NMI 3898/15, 20 h; in short: as §1
Klebsiella pneumoniae [6] = assay: Antibacterial activity against multi-drug resistant Klebsiella pneumoniae NMI 2697/14 assessed as reduction in microbial growth incubated for 20 hrs; type: functional; settings: NMI 2697/14, 20 h; in short: as §1
Klebsiella pneumoniae [7] = assay: Antibacterial activity against multi-drug resistant Klebsiella pneumoniae NMI 3081/09 assessed as reduction in microbial growth incubated for 20 hrs; type: functional; settings: NMI 3081/09, 20 h; in short: as §1
[8] = Hemolytic activity against RBC (unknown origin) at 100 uM; type: ADME, cell-based, Erythrocyte; settings: red blood cells (erythrocytes); read-out: Activity
[9] = Ratio of MIC for Escherichia coli ATCC 25922 to MIC against Escherichia coli NMI 3898/15; type: functional
[10] = Ratio of MIC for Escherichia coli ATCC 25922 to MIC for Klebsiella pneumoniae ATCC 13883; type: functional

**Q.** Which MIC (Escherichia coli [1]) does the source give for `CC[C@H](C)[C@H](NC(=O)[C@@H]1CCCN1C(=O)[C@H](CCCNC(=N)N)NC(=O)[C@@H]1CCCN1C(=O)[C@H](Cc1cnc[nH]1)NC(=O)[C@H](CO)NC(=O)[C@@H](NC(=O)[C@@H]1CCCN1C(=O)[C@H](CCCNC(=N)N)NC(=O)[C@@H]1CCCN1C(=O)[C@H](CO)NC(=O)[C@H](Cc1ccc(O)cc1)NC(=O)[C@@H]1CCCN1C(=O)[C@H](CCCNC(=N)N)NC(=O)[C@@H]1CCCN1C(=O)[C@H](CCCNC(=N)N)NC(=O)CCCCCNC(=O)[C@@H](N)CCCNC(=N)N)[C@@H](C)O)C(=O)N[C@@H](CCCNC(=N)N)C(=O)N[C@H](C(=O)N[C@@H](CSC1CC(=O)N(CCC(=O)NCCOCCOC(=O)N[C@@H](CS)C(=O)N[C@H](C(=O)N[C@@H](CS)C(=O)N[C@@H](C)C(=O)N[C@H](C(=O)N[C@@H](C)C(=O)N[C@@H](CS)C(=O)N[C@H](C(=O)N[C@@H](CS)C(=O)N[C@H](C(N)=O)[C@@H](C)O)[C@@H](C)O)[C@@H](C)O)[C@@H](C)O)C1=O)C(N)=O)C(C)C` (stereo partly drawn) here?
**A.** 16 µg/mL

**Q.** And the MIC (Escherichia coli [2])?
**A.** > 64 µg/mL

**Q.** What about the MIC (Klebsiella pneumoniae [3]) of the same compound?
**A.** 4 to 8 µg/mL

**Q.** And the MIC (Pseudomonas aeruginosa)?
**A.** > 64 µg/mL

**Q.** What about the MIC (Acinetobacter baumannii) of the same compound?
**A.** > 64 µg/mL

**Q.** And the MIC (Staphylococcus aureus)?
**A.** > 64 µg/mL

**Q.** What about the MIC (Escherichia coli [4]) of the same compound?
**A.** 2 to 8 µg/mL

**Q.** What about the MIC (Escherichia coli [5]) of the same compound?
**A.** 8 to 32 µg/mL

**Q.** And the MIC (Klebsiella pneumoniae [6])?
**A.** 32 to 64 µg/mL

**Q.** What about the MIC (Klebsiella pneumoniae [7]) of the same compound?
**A.** 64 µg/mL

**Q.** And the hemolysis at 100 µM [8]?
**A.** < 1%

**Q.** What about the Ratio [9] of the same compound?
**A.** 2 to 8

**Q.** And the Ratio [10]?
**A.** 2 to 4
